Reference: ChEMBL document CHEMBL1122644, “Ring-substituted 1,2-dialkylated 1,2-bis(hydroxyphenyl)ethanes. 2. Synthesis and estrogen receptor binding affinity of 4,4'-, 5,5'-, and 6,6'-disubstituted metahexestrols” (J Med Chem, 1984)

Tests used:
[1] = target: Estrogen receptor (Bos taurus) (UniProt Q9XSB5+P49884); test: Relative binding affinity for calf uterine estrogen receptor is the ratio of molar concentrations of 17-beta-estradiol and compound required to decrease amount of bound [3H]-E2 by 50% X 100.; assay type: protein assay
Method in brief: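 Calf uterine cytosol incubated with [3H]estradiol and competitor at 4 °C for 16 h. Free ligand removed with dextran-coated charcoal, then centrifuged and a supernatant aliquot counted. Six competitor concentrations chosen to span 50% competition on a semilog plot. Molar concentrations of unlabeled estradiol and test compound giving 50% reduction in binding were read from the plot.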

[2] = target: T1, Estrogen receptor (Mus musculus) (UniProt O08537+P19785); test: Anti-estrogenic activity in mouse uterotrophic assay at 0 ug; assay type: functional; parameters: unit not given here
Method in brief: (§1)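 Immature female NMRI mice, 20 days old (14.5 ± 1.2 g), randomized into groups of 10. Test compound in olive oil (0.1 mL) given subcutaneously daily for 3 days alongside estrone stimulation. Uteri removed 24 h after last injection, fixed in Bouin's solution, washed, dried and weighed. Readout is inhibition of estrone-stimulated uterine growth.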

[3] = target: T1, Estrogen receptor (Mus musculus); test: (§2) Anti-estrogenic activity in mouse uterotrophic assay at 1 ug; assay type: functional; parameters: unit not given here; method in brief: as §1
[4] = target: T1, Estrogen receptor (Mus musculus); test: Anti-estrogenic activity in mouse uterotrophic assay at 10 ug; assay type: functional; parameters: unit not given here; method in brief: as §1
[5] = target: T1, Estrogen receptor (Mus musculus); test: Anti-estrogenic activity in mouse uterotrophic assay at 100 ug; assay type: functional; parameters: unit not given here; method in brief: as §1
[6] = target: T1, Estrogen receptor (Mus musculus); test: Estrogenic activity in mouse uterotrophic assay at 0 ug; assay type: functional; parameters: unit not given here
Method in brief: (§3)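 Uterotrophic test in 20-day-old immature female NMRI mice (14.5 ± 1.2 g), 10 per group. Daily s.c. injections of compound in 0.1 mL olive oil for 3 days. Uteri excised 24 h after final dose, Bouin-fixed, washed, dried and weighed to measure stimulation of uterine growth.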

[7] = target: T1, Estrogen receptor (Mus musculus); test: Estrogenic activity in mouse uterotrophic assay at 0.5 ug; assay type: functional; method in brief: as §3
[8] = target: T1, Estrogen receptor (Mus musculus); test: Estrogenic activity in mouse uterotrophic assay at 10 ug; assay type: functional; parameters: unit not given here; method in brief: as §3
[9] = target: T1, Estrogen receptor (Mus musculus); test: Estrogenic activity in mouse uterotrophic assay at 100 ug; assay type: functional; parameters: unit not given here; method in brief: as §3
[10] = target: T1, Estrogen receptor (Mus musculus); test: Estrogenic activity in mouse uterotrophic assay at 1000 ug; assay type: functional; parameters: unit not given here; method in brief: as §3
[11] = target: T1, Estrogen receptor (Mus musculus); test: Estrogenic activity in mouse uterotrophic assay at 5 ug; assay type: functional; method in brief: as §3
[12] = target: T1, Estrogen receptor (Mus musculus); test: Estrogenic activity in mouse uterotrophic assay at 50 ug; assay type: functional; method in brief: as §3
[13] = target: T1, Estrogen receptor (Mus musculus); test: Anti-estrogenic activity as inhibition of estrone-stimulated uterine growth in mice at 100 mg/kg; assay type: functional, organism-based; parameters: dose 100 mg/kg; method in brief: as §1
[14] = target: T1, Estrogen receptor (Mus musculus); test: Anti-estrogenic activity as inhibition of estrone-stimulated uterine growth in mice at 10 mg/kg; assay type: functional, organism-based; parameters: dose 10 mg/kg; method in brief: as §1
[15] = target: T1, Estrogen receptor (Mus musculus); test: Anti-estrogenic activity as inhibition of estrone-stimulated uterine growth in mice at 1 mg/kg; assay type: functional, organism-based; parameters: dose 1 mg/kg; method in brief: as §1
[16] = target: T1, Estrogen receptor (Mus musculus); test: as §2; assay type: functional; method in brief: as §1
[17] = target: T1, Estrogen receptor (Mus musculus); test: Estrogenic activity in mouse uterotrophic assay at 1 ug; assay type: functional; method in brief: as §3

T1 sequence (O08537 whole entry, looked up): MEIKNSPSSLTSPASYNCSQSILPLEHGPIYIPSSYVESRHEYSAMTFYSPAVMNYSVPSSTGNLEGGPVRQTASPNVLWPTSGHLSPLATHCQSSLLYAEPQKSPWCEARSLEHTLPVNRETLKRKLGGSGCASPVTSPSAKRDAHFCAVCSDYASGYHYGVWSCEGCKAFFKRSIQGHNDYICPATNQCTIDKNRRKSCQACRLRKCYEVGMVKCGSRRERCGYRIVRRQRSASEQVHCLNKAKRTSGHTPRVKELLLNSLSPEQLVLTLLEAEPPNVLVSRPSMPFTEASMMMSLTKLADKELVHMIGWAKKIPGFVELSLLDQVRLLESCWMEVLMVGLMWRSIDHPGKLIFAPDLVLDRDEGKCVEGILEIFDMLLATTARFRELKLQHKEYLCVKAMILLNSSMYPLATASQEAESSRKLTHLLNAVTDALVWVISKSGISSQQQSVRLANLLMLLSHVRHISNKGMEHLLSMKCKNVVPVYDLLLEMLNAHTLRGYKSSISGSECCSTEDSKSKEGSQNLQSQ
T1 sequence (P19785 whole entry, looked up): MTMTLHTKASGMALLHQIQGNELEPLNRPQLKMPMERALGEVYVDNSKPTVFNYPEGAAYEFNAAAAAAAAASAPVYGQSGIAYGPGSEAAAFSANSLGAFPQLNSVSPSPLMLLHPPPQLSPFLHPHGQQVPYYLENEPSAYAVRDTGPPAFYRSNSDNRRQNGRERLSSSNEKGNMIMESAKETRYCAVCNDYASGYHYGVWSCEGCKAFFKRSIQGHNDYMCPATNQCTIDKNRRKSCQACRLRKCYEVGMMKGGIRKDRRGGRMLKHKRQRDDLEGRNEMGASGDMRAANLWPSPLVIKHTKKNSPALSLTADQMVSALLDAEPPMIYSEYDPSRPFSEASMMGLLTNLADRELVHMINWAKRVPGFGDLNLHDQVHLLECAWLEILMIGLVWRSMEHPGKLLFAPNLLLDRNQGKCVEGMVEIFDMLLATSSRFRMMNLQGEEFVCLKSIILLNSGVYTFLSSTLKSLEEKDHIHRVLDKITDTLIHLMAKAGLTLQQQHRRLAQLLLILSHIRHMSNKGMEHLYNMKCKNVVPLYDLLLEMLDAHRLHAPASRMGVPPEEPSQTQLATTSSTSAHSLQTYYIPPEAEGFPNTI

CCC(c1ccc(O)c(COC)c1)C(CC)c1ccc(O)c(COC)c1 (configuration not stated)
RBA [1]: 0.55

CCC(c1ccc(O)c(CO)c1)C(CC)c1ccc(O)c(CO)c1 (configuration not stated)
RBA [1]: 0.71

CCC(c1ccc(Br)c(O)c1)C(CC)c1ccc(Br)c(O)c1 (configuration not stated)
RBA [1]: 0.03

CCC(c1cc(O)ccc1C)C(CC)c1cc(O)ccc1C (configuration not stated)
RBA [1]: 15
Activity [2]: 13.7
Activity [3]: 27.2
Activity [4]: 25.4
Activity [5]: 31
Activity [6]: 13.7
Activity [7]: 13.3
Activity [8]: 37.5
Activity [9]: 52.1
Activity [10]: 50.5
Activity [11]: 19.8
Activity [12]: 41.9
inhibition [13]: 22%
inhibition [14]: 47%
inhibition [15]: 39%

CCC(c1ccc(N)c(O)c1)C(CC)c1ccc(N)c(O)c1 (configuration not stated)
RBA [1]: 0.52
Activity [2]: 14.8
Activity [3]: 33
Activity [4]: 41.7
Activity [5]: 42.3
Activity [6]: 13.9
Activity [8]: 19.9
Activity [9]: 19.5
Activity [10]: 36.6
inhibition [15]: 29%

CCC(c1ccc(O)cc1C)C(CC)c1ccc(O)cc1C (configuration not stated)
RBA [1]: 8.5

CC[C@H](c1ccc(O)cc1)[C@@H](CC)c1ccc(O)cc1
RBA [1]: 27

CCC(c1ccc(O)cc1Cl)C(CC)c1ccc(O)cc1Cl (configuration not stated)
RBA [1]: 2.2

CCC(c1ccc(C(C)=O)c(O)c1)C(CC)c1ccc(C(C)=O)c(O)c1 (configuration not stated)
RBA [1]: < 0.01

CCC(c1ccc(O)cc1F)C(CC)c1ccc(O)cc1F (configuration not stated)
RBA [1]: 6.5

CCC(c1ccc(CO)c(O)c1)C(CC)c1ccc(CO)c(O)c1 (configuration not stated)
RBA [1]: 0.03

CCC(c1ccc(O)cc1O)C(CC)c1ccc(O)cc1O (configuration not stated)
RBA [1]: 32

CCc1cc(C(CC)C(CC)c2ccc(O)c(CC)c2)ccc1O (configuration not stated)
RBA [1]: 1.2

CCC(c1cc(O)ccc1F)C(CC)c1cc(O)ccc1F (configuration not stated)
RBA [1]: 7
Activity [2]: 13.7
Activity [4]: 38.9
Activity [5]: 41.2
Activity [16]: 37.8
Activity [6]: 13.1
Activity [17]: 15.5
Activity [8]: 23.2
Activity [9]: 39
Activity [10]: 34.6

CCC(c1ccc(O)c(I)c1)C(CC)c1ccc(O)c(I)c1 (configuration not stated)
RBA [1]: 0.17

CCC(c1ccc(Cl)c(O)c1)C(CC)c1ccc(Cl)c(O)c1 (configuration not stated)
RBA [1]: 0.07

CCC(c1ccc(O)c([N+](=O)[O-])c1)C(CC)c1ccc(O)c([N+](=O)[O-])c1 (configuration not stated)
RBA [1]: 0.14

CCC(c1ccc(N(C)C)c(O)c1)C(CC)c1ccc(N(C)C)c(O)c1 (configuration not stated)
RBA [1]: < 0.01

CCC(c1ccc(O)c(C(C)=O)c1)C(CC)c1ccc(O)c(C(C)=O)c1 (configuration not stated)
RBA [1]: < 0.01

CCC(c1ccc(I)c(O)c1)C(CC)c1ccc(I)c(O)c1 (configuration not stated)
RBA [1]: < 0.01
